RAM network inh – inhibitors of the yeast RAM network, primary screen, dse1pr::URA3 reporter, 5-FOA selection | S. cerevisiae dse1pr::URA3 reporter, 5-FOA growth OD615, 2 d; analog-sensitive cbk1-as2 kinase mutant strain | inhibition, % at 50 µM | 190,000 compounds, 1.8% hits | AID 868, 2007;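 active = inhibition above a set limit, 3 SD over mean compound inhibition, cut at about 8.4% in these data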;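 also: 0% = DMSO-only wells with no growth and 100% = 10 µM 1-NA-PP1 full growth; inhibition rescues growth on 5-FOA so higher OD means more RAM inhibition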
Lmaj promast – Leishmania major promastigote growth inhibition, primary screen; Leishmania major promastigotes, resazurin fluorescence viability; inhibition, % at 10 µM; 200,000 compounds, 9% hits; in the data active = inhibition above about 50%;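 also: promastigotes grown with compound for 44 hours at 28 °C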
WT yeast gro inh – growth inhibition of WT strain, primary screen, mitochondrial fusion inhibitor project, WT and mutant strains, chemical genetic | mitochondrial fusion phenotypic screen | inhibition, % at 10 µM | 190,000 compounds, 2.1% hits | AID 1362, 2008; in the data active = inhibition above about 58%; tested in S. cerevisiae
ABCG2 block – ABCG2 efflux pump inhibitors, primary screen, multiplex with ABCB1, IgMXP3 cells, flow cytometry. 190,000 compounds, 0.1% hits. AID 1325, 2008. inhibition, % at 6.6 µM. JC-1 efflux. Broad substrate specificity ATP-binding cassette transporter ABCG2 (Homo sapiens), Q9UNQ0;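 active = inhibition above 80%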;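 also: 0% = DMSO and 100% = nicardipine control wells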
Target sequence (Q9UNQ0 whole entry, looked up): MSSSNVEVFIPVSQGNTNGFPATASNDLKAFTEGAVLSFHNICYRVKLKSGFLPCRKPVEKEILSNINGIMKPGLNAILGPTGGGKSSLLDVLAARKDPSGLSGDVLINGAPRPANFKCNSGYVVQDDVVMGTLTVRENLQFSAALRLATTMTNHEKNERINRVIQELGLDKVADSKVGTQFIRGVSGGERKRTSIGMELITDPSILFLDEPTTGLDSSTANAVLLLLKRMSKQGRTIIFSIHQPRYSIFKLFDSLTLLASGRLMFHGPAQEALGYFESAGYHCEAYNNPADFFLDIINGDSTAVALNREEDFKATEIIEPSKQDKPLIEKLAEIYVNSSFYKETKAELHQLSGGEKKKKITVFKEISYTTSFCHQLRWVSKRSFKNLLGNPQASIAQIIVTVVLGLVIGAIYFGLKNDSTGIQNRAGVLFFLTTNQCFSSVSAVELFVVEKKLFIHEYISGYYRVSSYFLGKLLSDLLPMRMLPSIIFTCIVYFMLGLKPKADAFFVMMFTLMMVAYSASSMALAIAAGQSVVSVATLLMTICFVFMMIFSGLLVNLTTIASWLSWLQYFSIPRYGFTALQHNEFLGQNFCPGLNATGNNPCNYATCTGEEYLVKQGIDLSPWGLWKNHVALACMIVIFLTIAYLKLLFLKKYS
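Test system: IgMXP3 (ABCG2) plus far-red-tagged CCRF-Adr (ABCB1) cells. Reagent: JC-1 dye as substrate. Timing: 10 min exposure at 25 °C with rotation, no wash. Measured by: flow cytometric JC-1 green MFI at 530 nm. Read-out: percent efflux inhibition, scaled nicardipine 100% to DMSO 0%. Control set: nicardipine and DMSO wells.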
ABCB1 inh – ABCB1 efflux pump inhibitors, primary screen, cell-based, multiplex, flow cytometry, ABCG2 counter-screen | ATP-dependent translocase ABCB1 (Homo sapiens), P08183 | CCRF-Adr cells, JC-1 efflux | inhibition, % at 6.6 µM | 190,000 compounds, 0.067% hits | AID 1326, 2008; in the data active = inhibition above about 40%;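 also: 0% = vehicle and 100% = reference inhibitor; higher value means more JC-1 retained so stronger ABCB1 efflux block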
* hit, by the source's call. This is a sample that favours compounds with a hit; in the whole collection about 12% have one here.

Results for COc1ccc(OC)c(CN2CCN(Cc3cccc4ccccc34)CC2)c1 ?
RAM network inh: 1; Lmaj promast: 65*; WT yeast gro inh: 9; ABCG2 block: 3; ABCB1 inh: 5

How did Cc1cccc(N2CCN(c3ccc(N4C(=O)CCCC4=O)cc3[N+](=O)[O-])CC2C)c1 (centres undefined) do in these assays?
RAM network inh: -1; Lmaj promast: 50*; WT yeast gro inh: 12; ABCG2 block: 17; ABCB1 inh: 14

Results for O=C(O)C1CSC(c2ccccc2Cl)N1C(=O)c1ccc(Cl)cc1 (centres undefined) ?
RAM network inh: 1; Lmaj promast: -6; WT yeast gro inh: -12; ABCG2 block: -1; ABCB1 inh: 0

How did O=c1cc(CN2CCC(Cc3ccccc3)CC2)nc2sccn12 do in these assays?
RAM network inh: 2; Lmaj promast: 88*; WT yeast gro inh: 8; ABCG2 block: 4; ABCB1 inh: 0

How did Cc1ccc(OCC(=O)Nc2ccc3c(c2)OCO3)cc1C do in these assays?
RAM network inh: 1; Lmaj promast: -7; WT yeast gro inh: 0; ABCG2 block: 1; ABCB1 inh: 0

How did CCOc1ccc(-n2c(-c3ccccc3)c[n+]3c2CCCCC3)cc1 do in these assays?
RAM network inh: 2; Lmaj promast: 100*; WT yeast gro inh: 2; ABCG2 block: 5; ABCB1 inh: 1

How did Cc1ccc(S(=O)(=O)N2CCC(C(=O)N/N=C/c3ccncc3)CC2)cc1 do in these assays?
RAM network inh: 0; Lmaj promast: -1; WT yeast gro inh: -11; ABCG2 block: 9; ABCB1 inh: 1

How did COCCNC(=O)C(=O)N/N=C/c1cccs1 do in these assays?
RAM network inh: 1; Lmaj promast: -7; WT yeast gro inh: 5; ABCG2 block: 0; ABCB1 inh: 1

How did Cc1ccc(-c2nc3c(=O)n(C)c4ccccc4c3o2)cc1 do in these assays?
RAM network inh: 1; Lmaj promast: 63*; WT yeast gro inh: 3; ABCG2 block: 7; ABCB1 inh: 2

How did COc1ccc(CCn2c(-c3cc([N+](=O)[O-])cc([N+](=O)[O-])c3)nc3nc4ccccc4nc32)cc1 do in these assays?
RAM network inh: 1; Lmaj promast: 89*; WT yeast gro inh: 20; ABCG2 block: 0; ABCB1 inh: 0

How did CCC(C)NS(=O)(=O)c1ccc(S(=O)(=O)N(CC(=O)Nc2ccccc2)CC2CCCO2)cc1 (centres undefined) do in these assays?
RAM network inh: 3; Lmaj promast: 60*; WT yeast gro inh: -15; ABCG2 block: 2; ABCB1 inh: 0

What do the screens show for `CCOC(=O)Cc1csc(NC(=O)/C=C/c2ccc(OC)cc2)n1`?
RAM network inh: 3; Lmaj promast: 38; WT yeast gro inh: 17; ABCG2 block: 5; ABCB1 inh: 0

Results for C=C(C)CNC(=S)Nc1cccc2cnccc12 ?
RAM network inh: 0; Lmaj promast: -4; WT yeast gro inh: -7; ABCG2 block: -1; ABCB1 inh: 0

How did COc1ccc(-n2c(=O)c(CCC(=O)N(C)Cc3ccccc3C)nc3ccccc32)cc1 do in these assays?
RAM network inh: 6; Lmaj promast: 66*; WT yeast gro inh: 35; ABCG2 block: 0; ABCB1 inh: 0

Results for OCC1(Cc2ccccc2C(F)(F)F)CCN(Cc2ccccc2)CC1 ?
RAM network inh: 1; Lmaj promast: 81*; WT yeast gro inh: -7; ABCG2 block: 2; ABCB1 inh: 1

Results for COc1ccccc1NS(=O)(=O)c1cccc(C(=O)N/N=C/c2c(C)nn(-c3ccccc3)c2N2CCCC2)c1 ?
RAM network inh: 2; Lmaj promast: 96*; WT yeast gro inh: 7; ABCG2 block: 1; ABCB1 inh: 0

Results for CCOC(=O)c1c(C)nc2c(c1-c1ccc(OC)c(OC)c1)C(=O)c1ccccc1-2 ?
RAM network inh: 4; Lmaj promast: -2; WT yeast gro inh: -9; ABCG2 block: 37; ABCB1 inh: 1

What do the screens show for `C/C(=C\C(=O)c1cccnc1)Nc1ccc(O)cc1`?
RAM network inh: 1; Lmaj promast: 99*; WT yeast gro inh: 12; ABCG2 block: 9; ABCB1 inh: 1

How did Cc1ccc([N+](=O)[O-])c(OCCN2CCCCCC2)c1 do in these assays?
RAM network inh: 0; Lmaj promast: 97*; WT yeast gro inh: -1; ABCG2 block: 1; ABCB1 inh: 0

Results for COc1ccccc1NC(=O)Cc1noc(CSc2nnc(C)n2C)n1 ?
RAM network inh: 0; Lmaj promast: -11; WT yeast gro inh: -19; ABCG2 block: 0; ABCB1 inh: 0

What do the screens show for `COc1ccc(S(=O)(=O)N2CCCCCC2)cc1NC(=O)c1c2c(nc3ccccc13)CCN(Cc1ccccc1)C2`?
RAM network inh: 1; Lmaj promast: 54*; WT yeast gro inh: -9; ABCG2 block: 1; ABCB1 inh: 9

What do the screens show for `CN(C)/C=C(\c1cnc(Cl)s1)S(=O)(=O)c1ccccc1`?
RAM network inh: 0; Lmaj promast: 3; WT yeast gro inh: 10; ABCG2 block: 1; ABCB1 inh: 0

How did Cc1c(N=Cc2nc3ccccc3[nH]2)c(=O)n(-c2ccccc2)n1C do in these assays?
RAM network inh: 3; Lmaj promast: -5; WT yeast gro inh: -1; ABCG2 block: 3; ABCB1 inh: 1

How did COc1cc(CCN2C(=O)c3cccc4cccc(c34)C2=O)c(S(=O)(=O)N2CCC(C)CC2)cc1OC do in these assays?
RAM network inh: 2; Lmaj promast: 38; WT yeast gro inh: 7; ABCG2 block: 0; ABCB1 inh: 1

How did Cc1ccc(-n2nnnc2SCC(=O)N2CC(=O)Nc3ccccc32)cc1 do in these assays?
RAM network inh: 0; Lmaj promast: 1; WT yeast gro inh: -7; ABCG2 block: 4; ABCB1 inh: 1

Results for Cc1nc2cc(-c3ccccc3)nn2c(C)c1CCC(=O)NC(C)c1ccc2c(c1)OCCO2 (centres undefined) ?
RAM network inh: 0; Lmaj promast: 95*; WT yeast gro inh: -7; ABCG2 block: 27; ABCB1 inh: 2

What do the screens show for `COc1ccc(OCC(=O)NNC(=O)c2cccc(S(=O)(=O)N(C)C)c2)cc1`?
RAM network inh: 0; Lmaj promast: -11; WT yeast gro inh: -10; ABCG2 block: 11; ABCB1 inh: 0

What do the screens show for `CCCOc1ccc(N2C(=O)CC(SCc3nc4ccccc4[nH]3)C2=O)cc1` (centres undefined)?
RAM network inh: 1; Lmaj promast: -2; WT yeast gro inh: 7; ABCG2 block: 3; ABCB1 inh: 0

How did CCCCn1c(N)c(C(=S)NC(=O)CC(C)(C)C)c(=O)n(C)c1=O do in these assays?
RAM network inh: 0; Lmaj promast: 2; WT yeast gro inh: 68*; ABCG2 block: 0; ABCB1 inh: 0

How did CCCC(=O)NCCc1cc(OC)c(OC)cc1Br do in these assays?
RAM network inh: 2; Lmaj promast: -5; WT yeast gro inh: 11; ABCG2 block: 23; ABCB1 inh: 1

Results for O=C(c1csc2c1CCCCC2)N1CCN(c2ncccn2)CC1 ?
RAM network inh: 0; Lmaj promast: 0; WT yeast gro inh: 5; ABCG2 block: -1; ABCB1 inh: 0
